The source of these data is ChEMBL document CHEMBL1123419, “Synthesis and antiviral activity of sulfonamidobenzophenone oximes and sulfonamidobenzamides” (1986).

One test relates to Poliovirus 1. Description: microbe, parasite or virus in culture. Type of test: functional. Particulars: Enterovirus C; read-out: ED50 (the source's name).
Test [1] concerns CV-1. The test is described as follows: Chemotherapeutic index in CV-1 cells (chemotherapeutic index=50% cytotoxic dose/50% effective dose). It is filed as functional, Cercopithecidae. The essentials:
(§1)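 Index = 50% cytotoxic dose / 50% plaque-inhibition dose. For cytotoxicity, 200 cells/mL in suspension were mixed with 10% FBS MEM carrying serial compound dilutions and incubated 7 days at 37 °C under 5% CO2. Colonies were stained with 1% crystal violet and counted, and the 50% cytotoxic dose was read from the dose-response curve.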

Test [2] deals with Enterovirus. Description: Antiviral activity against rhinovirus 1A using plaque-inhibition assay. It is filed as functional. Particulars: read-out: ED50 (the source's name). The method in brief:
(§2)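 Plaque reduction: confluent monolayers were infected with 100-200 PFU. Hela (Ohio) cells were used for rhinoviruses 10 and 1A and coxsackieviruses B4 and A9, CV-1 for poliovirus type 1 Mahoney, and LLC-MK2 for enterovirus 70. Cells were overlaid with 2.0% agar in MEM plus 4% FBS containing serial compound concentrations. Incubation was 37 °C for polio/coxsackie and 33 °C for rhino/enterovirus, with a neutral red (0.004%) second overlay. ED50 was taken from the dose-response curve.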

In test [3] the test system is HeLa. Description: Antiviral activity was measured against Hela cells injected with rhinovirus 1A. It is filed as functional, Homo sapiens. The essentials: (§3)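 Rhinovirus spectrum in Hela cells: infected cultures were kept 3 days at 33 °C, stained with crystal violet and examined microscopically for cytopathic effect. The end point was 50% inhibition.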
Test [4] has as its system CV-1. Description: Compound was evaluated for its failure of virucidal activity in poliovirus infected CV-1 cells at 50 ug/mL. virus titer 7.4*10e7 PFU/mL. It is filed as functional, Cercopithecidae.
The test system of test [5] is HeLa. Description: Antiviral activity was measured against Hela cells injected with rhinovirus 10. It is filed as functional, Homo sapiens. The method in brief:
as §3

The test system of test [6] is HeLa. Description: Antiviral activity was measured against Hela cells injected with coxsackie virus type A9. It is filed as functional, Homo sapiens. The method in brief: as §2
Test [7] deals with CV-1. The test is described as follows: Compound was evaluated for its failure of virucidal activity in poliovirus infected CV-1 cells at 0.5 ug/mL. virus titer 6.6*10e7 PFU/mL. It is filed as functional, Cercopithecidae.
Test [8] has as its system HeLa. The test is described as follows: Antiviral activity was measured against Hela cells injected with coxsackie virus type B4. Type of test: functional, Homo sapiens. The method in brief:
as §2

Test [9] concerns CV-1. The test is described as follows: Compound was evaluated for its failure of virucidal activity in poliovirus infected CV-1 cells at 5 ug/mL. virus titer 7.1*10e7 PFU/mL. It is filed as functional, Cercopithecidae.
In test [10] the test system is HeLa. Description: Antiviral activity was measured against Hela cells injected with rhinovirus 19. It is filed as functional, Homo sapiens. The essentials:
as §3

Test [11] concerns HeLa. The test is described as follows: Antiviral activity was measured against Hela cells injected with rhinovirus 26. Type of test: functional, Homo sapiens. The essentials:
as §3

The test system of test [12] is CV-1. The test is described as follows: Compound was evaluated for chemotherapeutic index in CV-1 cells (chemotherapeutic index=50% cytotoxic dose/50% effective dose). Type of test: functional, Cercopithecidae. The method in brief: as §1
In test [13] the test system is Enterovirus. The test is described as follows: Antiviral activity against rhinovirus 10 using plaque-inhibition assay. Type of test: functional. Particulars: read-out: ED50 (the source's name). The essentials: as §2
Another test concerns LLC-MK2. The test is described as follows: Antiviral activity was measured against LLC-MK2 cells injected with enterovirus 70. It is filed as functional, Cercopithecidae. The method in brief: as §2
The test system of test [14] is CV-1. Description: Effect on time of addiction in poliovirus infected CV-1 cells treated with 1 ug/mL of compound at 2 h. virus titer 5.0*10e8. Type of test: functional, Cercopithecidae.
Test [15] has as its system CV-1. Description: Compound was evaluated for its failure of virucidal activity in poliovirus infected CV-1 cells at 0.5 ug/mL. virus titer 6.4*10e7 PFU/mL. It is filed as functional, Cercopithecidae.
For test [16], the system named is CV-1. Description: Effect on time of addiction in poliovirus infected CV-1 cells treated with 1 ug/mL of compound at 1 h. virus titer 3.6*10e8. It is filed as functional, Cercopithecidae.
Test [17] concerns CV-1. Description: Effect on time of addiction in poliovirus infected CV-1 cells treated with 1 ug/mL of compound at 3 h. virus titer 1.6*10e9. It is filed as functional, Cercopithecidae.
Test [18] has as its system CV-1. Description: Effect on time of addiction in poliovirus infected CV-1 cells treated with 1 ug/mL of compound at 0 h. virus titer 4.8*10e8. It is filed as functional, Cercopithecidae.
In test [19] the test system is CV-1. Description: Compound was evaluated for its failure of virucidal activity in poliovirus infected CV-1 cells at 5 ug/mL. virus titer 7.6*10e7 PFU/mL. It is filed as functional, Cercopithecidae.
The subject of test [20] is CV-1. Description: Effect on time of addiction in poliovirus infected CV-1 cells treated with 1 ug/mL of compound at 4 h. virus titer 3.1*10e9. Type of test: functional, Cercopithecidae.
The subject of test [21] is CV-1. Description: Effect on time of addiction in poliovirus infected CV-1 cells treated with 1 ug/mL of compound at 5 h. virus titer 4.3*10e9. It is filed as functional, Cercopithecidae.

In brackets after ≈: the same amount, converted by molar mass.

Turning to `CCCCCc1ccc(NC(=O)c2ccc(NS(=O)(=O)N(C)C)cc2)cc1`, the results for the EC50 in the test on Poliovirus 1 and in the test on Enterovirus [2] were 0.32 µg/mL (≈ 0.822 µM) and 0.51 µg/mL (≈ 1.31 µM), respectively. In addition, the Chemotherapeutic index with CV-1 [1] is 4.

Turning to `CN(C)S(=O)(=O)Nc1ccc(C(=O)Nc2ccc(C(F)(F)F)cc2)cc1`, the EC50 in the test with Poliovirus 1 turned out to be 0.18 µg/mL (≈ 0.465 µM); in the test with Enterovirus [2], 0.17 µg/mL (≈ 0.439 µM). The Chemotherapeutic index in the test with CV-1 [1] is given as 19.

Consider `CN(C)S(=O)(=O)Nc1ccc(C(=O)Nc2ccc(Br)cc2)cc1`, for which the ED50 in the test on HeLa [3] was determined as 0.68 µg/mL (≈ 1.71 µM); in the test on HeLa [5], 0.42 µg/mL (≈ 1.05 µM); with HeLa [6], 5.2 µg/mL (≈ 13.1 µM); in the test with HeLa [8], 4 µg/mL (≈ 10 µM); with HeLa [10] it was 0.6 µg/mL (≈ 1.51 µM); in the test on HeLa [11], 0.68 µg/mL (≈ 1.71 µM). The Inhibition in the test on CV-1 [4] is 0%; with CV-1 [7], 12%; in the test on CV-1 [9], 0%. Further, the EC50 in the test on Poliovirus 1 is 0.3 µg/mL (≈ 0.753 µM); in the test on Enterovirus [2], 0.26 µg/mL (≈ 0.653 µM). The compound further displayed a Chemotherapeutic index in the test on CV-1 [1] of 600.

In the case of `CN(C)S(=O)(=O)Nc1cccc(/C(=N/O)c2cccc(N)c2)c1`, the EC50 with Poliovirus 1 was determined as 0.7 µg/mL (≈ 2.09 µM). This compound showed a Chemotherapeutic index in the test on CV-1 [12] of 66.

For the compound `CCCCCCc1ccc(NC(=O)c2ccc(NS(=O)(=O)N(C)C)cc2)cc1`, the results for the EC50 in the test with Poliovirus 1 and in the test with Enterovirus [2] were 0.16 µg/mL (≈ 0.396 µM) and 0.24 µg/mL (≈ 0.595 µM), respectively. The Chemotherapeutic index with CV-1 [1] was determined as 11.

As for `COc1ccc(/C(=N\O)c2cccc(NS(=O)(=O)N(C)C)c2)cc1`, the ED50 in the test with HeLa [3] worked out at 0.29 µg/mL (≈ 0.83 µM); with HeLa [5], 0.26 µg/mL (≈ 0.744 µM); in the test on HeLa [8] it was 0.64 µg/mL (≈ 1.83 µM); with LLC-MK2 it was 0.75 µg/mL (≈ 2.15 µM); in the test with HeLa [10] it was 0.44 µg/mL (≈ 1.26 µM). In addition, the EC50 in the test with Poliovirus 1 was found to be 0.26 µg/mL (≈ 0.744 µM); with Enterovirus [13], 0.29 µg/mL (≈ 0.83 µM). In the test on CV-1 [1], this compound returned a Chemotherapeutic index of 56.

In the case of `CN(C)S(=O)(=O)Nc1ccc(C(=O)NCCCCc2ccccc2)cc1`, the Inhibition in the test with CV-1 [14] came out at 87.8%; in the test with CV-1 [4], 0%; in the test with CV-1 [15] it was 10%; in the test with CV-1 [16], 91.2%; in the test on CV-1 [17] it was 61%; in the test on CV-1 [18], 88.3%. In addition, the results for the Inhibition in the test with CV-1 [19], in the test with CV-1 [20] and in the test on CV-1 [21] were 3%, 24.4% and 0%, respectively. The ED50 stood at 0.12 µg/mL (≈ 0.32 µM) with HeLa [3]; 0.09 µg/mL (≈ 0.24 µM) in the test on HeLa [5]; 0.4 µg/mL (≈ 1.07 µM) in the test on HeLa [6]; 0.42 µg/mL (≈ 1.12 µM) in the test with HeLa [8]; 0.7 µg/mL (≈ 1.86 µM) with LLC-MK2; 0.12 µg/mL (≈ 0.32 µM) in the test on HeLa [10]. In addition, the ED50 in the test on HeLa [11] stood at 0.13 µg/mL (≈ 0.346 µM). The EC50 with Poliovirus 1 worked out at 0.09 µg/mL (≈ 0.24 µM); in the test with Enterovirus [2], 0.13 µg/mL (≈ 0.346 µM). The compound further displayed a Chemotherapeutic index in the test on CV-1 [1] of 18.
